Experimental data collected from several papers.
Compare with care: the assays were run in different laboratories.
Organism: Severe acute respiratory syndrome coronavirus 2

| Compound | observed | mode | cell line | time | IC50 |
| --- | --- | --- | --- | --- | --- |
| CCCCCCCCCC(=O)N[C@@H](Cc1c[nH]c2ccccc12)C(=O)N[C@H](CC(N)=O)C(=O)N[C@@H](CC(=O)O)C(=O)N[C@@H]1C(=O)NCC(=O)N[C@@H](CCCN)C(=O)N[C@@H](CC(=O)O)C(=O)N[C@H](C)C(=O)N[C@@H](CC(=O)O)C(=O)NCC(=O)N[C@H](CO)C(=O)N[C@@H]([C@H](C)CC(=O)O)C(=O)N[C@@H](CC(=O)c2ccccc2N)C(=O)O[C@@H]1C | viral replication | inhibitor | Vero | 24 h | > 0.4 µg/mL |
| CN(C)CCCN1c2ccccc2Sc2ccc(Cl)cc21 | viral replication | inhibitor | A549-ACE2 |  | 2240 nM |
| Nc1nc(S[C@@H]2O[C@H](CO)[C@H](O)[C@H](O)[C@H]2O)[nH]c(=S)c1C(=O)Nc1ccc(Cl)cc1 | viral replication |  | Vero C1008 | 72 h | 15400 nM |
| C[C@@H](O)[C@H]1C(=O)N2C(C(=O)O)=C(S[C@@H]3CN[C@H](C(=O)N(C)C)C3)[C@H](C)[C@H]12 | viral replication | inhibitor | Huh-7 |  | > 2000 nM |
| CCOP(=O)(OCC)N1C/C(=C\c2ccc(F)cc2)C(=O)C2(C1)C(c1ccc(F)cc1)CN(C)C21C(=O)Nc2ccc(Cl)cc21 (stereo not drawn) | viral replication | inhibitor | Vero C1008 | 72 h | 13500 nM |
| CCN(CC)CCOc1ccc(C(O)(Cc2ccc(Cl)cc2)c2ccc(C)cc2)cc1 (stereo not drawn) | viral replication | inhibitor | A549-ACE2 |  | 363 nM |
| COc1cc(Nc2c(C#N)cnc3cc(OCCCN4CCN(C)CC4)c(OC)cc23)c(Cl)cc1Cl | viral replication | inhibitor | Huh-7 |  | 20 nM |
| COc1ccc(CN2CCN(Cc3ccccc3)CC2)cc1 | viral replication |  | Vero C1008 |  | 1580 nM |
| CC(=O)OC[C@H]1O[C@@H](Sc2nc(N)c(C(=O)Nc3ccc(Cl)cc3)c(=S)[nH]2)[C@H](OC(C)=O)[C@@H](OC(C)=O)[C@@H]1OC(C)=O | viral replication |  | Vero C1008 | 72 h | 77400 nM |
| C[C@]12C=CC(=O)C=C1CC[C@@H]1[C@@H]2[C@@H](O)C[C@@]2(C)[C@H]1C[C@H]1O[C@@H](C3CCCCC3)O[C@]12C(=O)CO | viral replication |  | VeroE6/TMPRSS2 |  | 8100 nM |
| CCSc1ccc2c(c1)N(CCCN1CCN(C)CC1)c1ccccc1S2 | viral replication | inhibitor | Vero C1008 |  | 7090 nM |
| NC(=O)c1ncn([C@@H]2O[C@H](CO)[C@@H](O)[C@H]2O)n1 | viral replication | inhibitor | Vero C1008 |  | > 10000 nM |
| CN1[C@@H]2CC[C@H]1C[C@@H](OC(c1ccccc1)c1ccc(Cl)cc1)C2 (stereo partly drawn) | cytopathic effect |  | Vero C1008 | 72 h | 8900 nM |
| CC[C@H](C)C[C@H](C)CCCCCCCCC(=O)N[C@H]1C[C@@H](O)[C@@H](NCCN)NC(=O)[C@@H]2[C@@H](O)CCN2C(=O)[C@H]([C@H](O)CCN)NC(=O)[C@H]([C@H](O)[C@@H](O)c2ccc(O)cc2)NC(=O)[C@@H]2C[C@@H](O)CN2C(=O)[C@H]([C@@H](C)O)NC1=O | viral replication | inhibitor | Vero | 24 h | > 200 µg/mL |
| CCN(CC)CCOc1ccc(C(O)(Cc2ccc(Cl)cc2)c2ccc(C)cc2)cc1 (stereo not drawn) | viral replication | inhibitor | Vero C1008 |  | 4680 nM |
| CCN(CC)CCCC(C)Nc1ccnc2cc(Cl)ccc12 (stereo not drawn) | viral replication | inhibitor | Vero C1008 |  | 1380 nM |
| Clc1ccc(C(Cn2ccnc2)OCc2ccsc2Cl)c(Cl)c1 (stereo not drawn) | viral replication | inhibitor | Calu-3 | 40 h | 2430 nM |
| COc1ccc2c(O[C@@H]3C[C@H]4C(=O)N[C@]5(C(=O)NS(=O)(=O)C6CC6)C[C@H]5/C=C\CCCCN(C)C(=O)[C@@H]4C3)cc(-c3nc(C(C)C)cs3)nc2c1C | viral replication |  | HEK-293T |  | 2300 nM |
| CCOC(=O)N1CCC(=C2c3ccc(Cl)cc3CCc3cccnc32)CC1 | viral replication | inhibitor | Huh-7 |  | > 2000 nM |
| CC(CN1c2ccccc2Sc2ccccc21)N(C)C (stereo not drawn) | viral replication | inhibitor | A549-ACE2 |  | 575 nM |
| CCc1nc(C(N)=O)c(Nc2ccc(N3CCC(N4CCN(C)CC4)CC3)c(OC)c2)nc1NC1CCOCC1 | viral replication | inhibitor | Huh-7 |  | 255 nM |
| CC(C)(C)[C@]1(O)CCN2C[C@H]3c4ccccc4CCc4cccc(c43)[C@@H]2C1 | viral replication |  | Vero C1008 |  | 6170 nM |
| CC(C)c1nc(CN(C)C(=O)N[C@H](C(=O)N[C@@H](Cc2ccccc2)C[C@H](O)[C@H](Cc2ccccc2)NC(=O)OCc2cncs2)C(C)C)cs1 | viral replication | inhibitor | Vero C1008 |  | 11700 to 19900 nM |
| COC(=O)c1ccc2c(c1)NC(=O)/C2=C(\Nc1ccc(N(C)C(=O)CN2CCN(C)CC2)cc1)c1ccccc1 | viral replication | inhibitor | Huh-7 |  | > 2000 nM |

| Compound | observed | mode | cell line | time | IC50 |
| --- | --- | --- | --- | --- | --- |
| C[C@@H]1O[C@@H](O[C@H]2C[C@@H](O)[C@]3(CO)[C@H]4[C@H](O)C[C@]5(C)[C@@H](C6=CC(=O)OC6)CC[C@]5(O)[C@@H]4CC[C@]3(O)C2)[C@H](O)[C@H](O)[C@H]1O | viral replication | inhibitor | Vero C1008 |  | 30 nM |
| CC(=O)OC[C@H]1O[C@@H](Sc2nc(N)c(C(=O)Nc3ccccc3)c(=S)[nH]2)[C@H](OC(C)=O)[C@@H](OC(C)=O)[C@H]1OC(C)=O | viral replication |  | Vero C1008 | 72 h | 86000 nM |
| O=C1NCN(c2ccccc2)C12CCN(CCCC(c1ccc(F)cc1)c1ccc(F)cc1)CC2 | viral replication | inhibitor | Vero C1008 |  | 3160 nM |
| CNc1ccc2oc(C[C@H]3O[C@@]4(CC[C@H]3C)O[C@H]([C@H](C)C(=O)c3ccc[nH]3)[C@H](C)C[C@H]4C)nc2c1C(=O)O | viral replication | inhibitor | Calu-3 | 40 h | 1550 nM |
| COc1cc2c(cc1OC)CN(CCc1ccc(NC(=O)c3cccc4c(=O)c5cccc(OC)c5[nH]c34)cc1)CC2 | viral replication |  | Vero C1008 |  | 575 nM |
| N=C(N)NCCN1CCCCCCC1 | viral replication | inhibitor | Huh-7 |  | > 2000 nM |
| Nc1c2ccccc2nc2ccccc12 | viral replication | inhibitor | Calu-3 | 40 h | 4440 nM |
| CC(C)N1CCN(c2ccc(OCC3COC(Cn4cncn4)(c4ccc(Cl)cc4Cl)O3)cc2)CC1 (stereo not drawn) | viral replication | inhibitor | Vero C1008 |  | 11900 nM |
| Nc1nc(S)[nH]c(=S)c1C(=O)Nc1ccccc1 | viral replication |  | Vero C1008 | 72 h | 341000 nM |
| CCN(CCO)CCCC(C)Nc1ccnc2cc(Cl)ccc12 (stereo not drawn) | viral replication | inhibitor | Vero C1008 |  | 9210 nM |
| CC[C@@H]1C[C@]1(NC(=O)[C@@H]1C[C@@H]2CN1C(=O)[C@H](C(C)(C)C)NC(=O)OCC(C)(C)CCCCc1cccc3c1CN(C3)C(=O)O2)C(=O)NS(=O)(=O)C1CC1 | viral replication |  | HEK-293T |  | 3000 nM |
| Cc1ccc(NC(=O)c2c(N)nc(S[C@@H]3O[C@H](CO)[C@@H](O)[C@H](O)[C@H]3O)[nH]c2=S)cc1 | viral replication |  | Vero C1008 | 72 h | 73700 nM |
| COC(=O)Nc1nc2ccc(C(=O)c3ccccc3)cc2[nH]1 | viral replication | inhibitor | Vero C1008 |  | 250 to 1200 nM |
| CCN(C)C(=O)Oc1cccc([C@H](C)N(C)C)c1 | viral replication | inhibitor | Huh-7 |  | > 2000 nM |
| C[C@H](Nc1nc(N2CCNCC2)nc2ccccc12)c1ccccc1 | cytopathic effect |  | Vero C1008 | 72 h | 10000 nM |
| Nc1nc(S[C@@H]2O[C@H](CO)[C@@H](O)[C@H](O)[C@H]2O)[nH]c(=S)c1C(=O)Nc1ccccc1 | viral replication |  | Vero C1008 | 72 h | 47800 nM |
| COc1c(C)c2c(c(O)c1C/C=C(\C)CCC(=O)OCCN1CCOCC1)C(=O)OC2 | viral replication | inhibitor | Calu-3 | 40 h | 2150 nM |
| CCN(CC)CCO[C@H]1CC[C@@]2(C)C(=CC[C@@H]3[C@@H]2CC[C@]2(C)C(=O)CC[C@@H]32)C1 | viral replication |  | Vero C1008 |  | 2400 nM |
| COc1cccc2c1C(=O)c1c(O)c3c(c(O)c1C2=O)C[C@@](O)(C(C)=O)C[C@@H]3O[C@H]1C[C@H](N)[C@H](O)[C@H](C)O1 | viral replication | inhibitor | Calu-3 | 40 h | 1230 nM |
| CC[C@H](C)[C@H]1C(=O)N2CCC[C@H]2C(=O)O[C@H](C(C)(C)C)C[C@@H](C)C[C@H](O)[C@H](C)C2=N[C@@H](CCC(=O)N[C@@H](Cc3ccc(OC)cc3)C(=O)N(C)[C@@H](C)C(=O)N1C)CS2 | viral replication | inhibitor | Vero C1008 |  | 170 nM |
| CCOP(=O)(OCC)N1C/C(=C\c2ccc(Br)cc2)C(=O)C2(C1)C(c1ccc(Br)cc1)CN(C)C21C(=O)Nc2ccccc21 (stereo not drawn) | viral replication | inhibitor | Vero C1008 | 72 h | 8880 nM |
| CN(C)CCC=C1c2ccccc2CCc2ccccc21 | viral replication | inhibitor | A549-ACE2 |  | 871 nM |
| CCN(CC)CCNC(=O)c1cc(Cl)c(N)cc1OC | viral replication | inhibitor | Huh-7 |  | 468 nM |
| CCN(CC)CCCC(C)Nc1c2ccc(Cl)cc2nc2ccc(OC)cc12 (stereo not drawn) | viral replication |  | Calu-3 |  | > 50000 nM |
